PubChem BioAssay AID651740 (Broad Institute, 2012)
About 1,200 (21%) of roughly 5,600 compounds were called active. About 3% were inconclusive and are not listed.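 The calls were made as follows: active = mean inhibition above about 95%, with at least 55% of replicates also reaching it (limit read from the data); inconclusive = meets just one of the two conditions; inactive = meets neither condition.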 The list is a sample of the results.

Assay: inhibitors of intracellular T. cruzi replication, confirmation, NIH3T3 host cells, beta-gal parasites, cherry-pick, set 2 (AID 651740);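 also: plate controls were neutral control median for no effect and positive control median for full effect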
Conditions: T. cruzi beta-gal in NIH3T3, GalScreen luminescence, 90 h; at 2.09 µM; hits give high values
How it was run: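 assay system = mouse NIH/3T3 fibroblasts infected with beta-galactosidase T. cruzi Tulahuen C4 | quantity = 5,000 fibroblasts/well | buffer or medium = 2% FBS DMEM with PSG | reagent = 5000 trypomastigotes per well | compound dosing = one concentration, 100 nL compound in DMSO | timing = ≥90 h infection with compound, 60 min read delay | signal = luminescence, GalScreen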
For CC(C)NC(=O)N(C)C[C@H]1OCc2cn(nn2)CCCC(=O)N([C@@H](C)CO)C[C@H]1C, the inhibition was -10.9% (inactive).
For C[C@@H]1CCCCO[C@H](CN(C)S(=O)(=O)c2cccs2)[C@H](C)CN([C@H](C)CO)C(=O)c2cc(NS(=O)(=O)c3ccc(F)cc3)ccc2O1, the inhibition was 62.8% (inactive).
In the case of O=S(=O)(Cc1ccccc1)N1CCCCN2[C@@H](CO)[C@@H](c3ccc(-c4ccc(F)cc4)cc3)[C@@H]2C1, the inhibition is reported as 104% (active).
In the case of C[C@@H]1CCCCO[C@H](CN(C)C(=O)Nc2cccc3ccccc23)[C@H](C)CN([C@H](C)CO)C(=O)c2cc(NS(=O)(=O)c3cccs3)ccc2O1, the inhibition is reported as 52.6% (inactive).
In the case of O=C(c1cccc(F)c1)N1CCCCN2[C@H](CO)[C@H](c3ccc(-c4ccncc4)cc3)[C@H]2C1, the inhibition is reported as 82% (inactive).
For CNC[C@H]1OCCCC[C@H](C)Oc2ccc(NC(=O)Nc3c(C)noc3C)cc2C(=O)N([C@H](C)CO)C[C@H]1C, the inhibition was 2.68% (inactive).
In the case of CC(C)CC#Cc1ccc2c(c1)O[C@H](CN(C)S(=O)(=O)c1cccc(F)c1)[C@@H](C)CN([C@@H](C)CO)S2(=O)=O, the inhibition is reported as 110% (active).
For O=C(c1cnccn1)N1CC[C@@H]2[C@H](CO)Nc3ccc(-c4cccc(F)c4)cc3[C@@H]21, the inhibition was 87.3% (inactive).
With O=C(C1CC1)N1CCCCN2[C@H](CO)[C@H](c3ccc(-c4cccc(F)c4)cc3)[C@H]2C1 the inhibition was 67% (inactive).
For C[C@@H]1CN([C@@H](C)CO)C(=O)Cc2cc(NC(=O)C3CCCCC3)ccc2O[C@@H]1CN(C)Cc1ccc(C(=O)Nc2ccccc2N)cc1, the inhibition was 83.7% (inactive).
For C[C@@H]1CN([C@H](C)CO)C(=O)c2cc(-c3cncnc3)cnc2O[C@H]1CN(C)C(=O)Nc1ccc2c(c1)OCO2, the inhibition was -52% (inactive).
In the case of C[C@@H]1CN([C@@H](C)CO)S(=O)(=O)c2ccc(-c3cccc(F)c3)cc2O[C@@H]1CN(C)S(=O)(=O)c1ccccc1, the inhibition is reported as 94.1% (inactive).
For Cc1cc(C(=O)Nc2cccc3c2O[C@@H](CN(C)Cc2ccc(C(=O)Nc4ccccc4N)cc2)[C@H](C)CN([C@@H](C)CO)C3=O)n(C)n1, the inhibition was 63.4% (inactive).
With O=C(c1ccccn1)N1CC[C@@H]2[C@H]1c1cc(-c3ccccc3)ccc1N[C@@H]2CO the inhibition was 110% (active).
For COc1ccc(CN(C)C[C@H]2Oc3ccc(NS(=O)(=O)c4ccc(Cl)cc4)cc3CC(=O)N([C@@H](C)CO)C[C@H]2C)cc1, the inhibition was 33.6% (inactive).
